# Measured values as given in ChEMBL document CHEMBL3244170, “Synthesis and biological evaluation of 9,11-azo-13-oxa-15-hydroxyprostanoic acid, a potent inhibitor of platelet aggregation” (J Med Chem, 1979).
# Activity calls are given as the source filed them. The calls are words filed in the database; no cut-off is given here.
# Experiments:
# Platelet [1] = assay: Inhibition of 2 x 10^-6 M ADP-induced platelet aggregation in human platelet rich plasma at 10^-4 to 10^-6 M incubated for 1.5 mins at 37.5 degC; type: functional
# Method in brief: (§1)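 Human platelet-rich plasma incubated with test agent for 1.5 min at 37.5 °C, then aggregating agent added. Aggregation followed for 5 min turbidimetrically in a dual-channel aggregometer. Baseline (0%) was set with PRP. Full scale (100%) was set at the optical density of plasma treated with the aggregating agent alone. Agents were also checked for agonist activity at 10^-4 and 10^-6 M.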
# Platelet [2] = assay: Inhibition of 8.2 x 10^-4 M arachidonic acid-induced platelet aggregation in human platelet rich plasma at 10^-4 M incubated for 1.5 mins at 37.5 degC; type: functional; method in brief: as §1
# Platelet [3] = assay: Inhibition of 9.5 x 10^-7 M 9,11 methanoepoxy-PGH2-induced platelet aggregation in human platelet rich plasma at 10^-4 M incubated for 1.5 mins at 37.5 degC; type: functional; method in brief: as §1
# Platelet [4] = assay: Induction of 1.4 x 10^-6 M PGH2-induced platelet aggregation in human platelet rich plasma at 10^-4 to 10^-6 M incubated for 1.5 mins at 37.5 degC
# Platelet [5] = assay: Induction of 8.2 x 10^-4 M arachidonic acid-induced platelet aggregation in human platelet rich plasma at 10^-4 to 10^-6 M incubated for 1.5 mins at 37.5 degC
# Platelet [6] = assay: Induction of 9.5 x 10^-7 M 9,11 methanoepoxy-PGH2-induced platelet aggregation in human platelet rich plasma at 10^-4 to 10^-6 M incubated for 1.5 mins at 37.5 degC
# Platelet [7] = assay: Inhibition of 1.4 x 10^-6 M PGH2-induced platelet aggregation in human platelet rich plasma at 10^-4 M incubated for 1.5 mins at 37.5 degC; type: functional; method in brief: as §1
# Platelet [8] = assay: Inhibition of 2 x 10^-6 M ADP-induced platelet aggregation in human platelet rich plasma at 10^-4 M incubated for 1.5 mins at 37.5 degC; type: functional; method in brief: as §1
# Platelet [9] = assay: Inhibition of 8.3 x 10^-4 M arachidonic acid-induced platelet aggregation in human platelet rich plasma incubated for 1.5 mins at 37.5 degC; type: functional; conditions: 0.025 h
# Platelet [10] = assay: Effect on arachidonic acid metabolism in washed human platelet assessed as HETE level at 10^-4 M by GC-MS analysis (reference value: 23 nmol); type: functional
# Platelet [11] = assay: Effect on arachidonic acid metabolism in washed human platelet assessed as TxB2 level at 10^-4 M by GC-MS analysis (reference value: 14 nmol); type: functional
# Thromboxane-A synthase = target: T1, Thromboxane-A synthase (Homo sapiens, UniProt P24557); assay: Inhibition of thromboxane synthetase in intact human platelet microsomes assessed as inhibition of [1-14C]PGH2 to [1-14C]TxA2
# T1 sequence (P24557 whole entry): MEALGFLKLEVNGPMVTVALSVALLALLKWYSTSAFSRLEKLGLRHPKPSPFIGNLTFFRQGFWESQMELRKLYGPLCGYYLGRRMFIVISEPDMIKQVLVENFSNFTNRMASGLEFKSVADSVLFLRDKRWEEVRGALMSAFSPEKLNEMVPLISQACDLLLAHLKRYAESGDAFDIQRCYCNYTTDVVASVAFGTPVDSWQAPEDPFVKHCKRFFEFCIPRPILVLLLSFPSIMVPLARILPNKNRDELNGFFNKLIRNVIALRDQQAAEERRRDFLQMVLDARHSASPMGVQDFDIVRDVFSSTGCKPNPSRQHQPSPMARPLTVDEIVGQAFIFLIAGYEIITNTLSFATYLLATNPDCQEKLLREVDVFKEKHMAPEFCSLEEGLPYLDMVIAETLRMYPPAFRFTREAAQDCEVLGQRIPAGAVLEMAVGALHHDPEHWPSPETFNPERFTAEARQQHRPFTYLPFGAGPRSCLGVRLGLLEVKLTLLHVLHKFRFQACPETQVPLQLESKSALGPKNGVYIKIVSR
# Platelet [12] = assay: Inhibition of 8.5 x 10^-7 M 9,11 methanoepoxy-PGH2-induced platelet aggregation in human platelet rich plasma incubated for 1.5 mins at 37.5 degC; type: functional; conditions: 0.025 h
# Platelet [13] = assay: Inhibition of TxA2-induced platelet aggregation in aspirinated human platelet at 10^-4 M incubated for 1.5 mins at 37.5 degC cells preincubated with PGH2 for 15 secs; type: functional, cell-based
# Method in brief: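 TxA2 was generated by stirring human platelet microsomes (0.1 mL, 1.9 mg protein/mL) with PGH2 at 37.5 °C for 15 s. The methods give PGH2 as 10^-4 M; the legend gives it as 1.4 nmol. Aspirinated PRP (0.9 mL), preincubated 1.5 min with inhibitor, was then added. Aggregation was monitored for 5 min. Boiled microsomes served as control.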
Compound,inhibition (Platelet [1]),inhibition (INH) (Platelet [2]),inhibition (INH) (Platelet [3]),induction (Platelet [4]),induction of platelet aggregation (Platelet [5]),induction of platelet aggregation (Platelet [6]),inhibition (INH) (Platelet [7]),inhibition (INH) (Platelet [8]),IC50 (Platelet [9]),Activity (Platelet [10]),Activity (Platelet [11]),IC50 (Thromboxane-A synthase),IC50 (Platelet [12]),inhibition (Platelet [13])
C=CCO[C@@H]1[C@@H](CCCCCCC(=O)O)[C@@H]2C[C@@H]1N=N2 (racemic),inactive,0%,20%,inactive,inactive,inactive,,,,,,,,
CCCCCC(O)CO[C@@H]1[C@@H](CCCCCCC(=O)O)[C@@H]2C[C@@H]1N=N2 (mixture of isomers),inactive,100%,100%,inactive,inactive,inactive,100%,0%,31 µM,27 nmol,0 nmol,1000 nM,5.5 µM,Active
CCOC(=O)N1[C@H]2C[C@@H]([C@H](CCCCCCC(=O)O)[C@H]2O)N1C(=O)OCC (racemic),inactive,0%,21%,inactive,inactive,inactive,,,,,,,,
C=CCO[C@@H]1[C@@H](CCCCCCC(=O)O)[C@@H]2C[C@@H]1N(C(=O)OCC)N2C(=O)OCC (racemic),inactive,0%,88%,inactive,inactive,inactive,100%,0%,,,,,36 µM,
CCCCCC(O)CO[C@@H]1[C@@H](CCCCCCC(=O)O)[C@@H]2C[C@@H]1N(C(=O)OCC)N2C(=O)OCC (mixture of isomers),inactive,0%,20%,inactive,inactive,inactive,,,,,,,,
